In brackets after ≈: the same amount, converted by molar mass.
Experiments:
[1] = target: Bcr/Abl fusion protein (Homo sapiens, UniProt P00519); assay: Inhibition of BCR fused full length human recombinant N-terminal His-tagged ABL (2 to 1130 residues) expressed in baculovirus expression system using FL-peptide 2 substrate preincubated for 10 mins followed by substrate addition measured after 60 mins by mobility shift assay
[2] = target: MAP kinase-interacting serine/threonine-protein kinase 1 (Homo sapiens, UniProt Q9BUB5); assay: Inhibition of N-terminal GST-tagged MNK1 kinase domain (37 to 341 residues) (unknown origin) expressed in Escherichia coli BL21(DE3) cells using JH3 peptide substrate preincubated for 10 mins followed by substrate addition measured after 60 mins by mobility shift assay
Chain of MAP kinase-interacting serine/threonine-protein kinase 1 (Q9BUB5 whole entry, the tested form may be a part): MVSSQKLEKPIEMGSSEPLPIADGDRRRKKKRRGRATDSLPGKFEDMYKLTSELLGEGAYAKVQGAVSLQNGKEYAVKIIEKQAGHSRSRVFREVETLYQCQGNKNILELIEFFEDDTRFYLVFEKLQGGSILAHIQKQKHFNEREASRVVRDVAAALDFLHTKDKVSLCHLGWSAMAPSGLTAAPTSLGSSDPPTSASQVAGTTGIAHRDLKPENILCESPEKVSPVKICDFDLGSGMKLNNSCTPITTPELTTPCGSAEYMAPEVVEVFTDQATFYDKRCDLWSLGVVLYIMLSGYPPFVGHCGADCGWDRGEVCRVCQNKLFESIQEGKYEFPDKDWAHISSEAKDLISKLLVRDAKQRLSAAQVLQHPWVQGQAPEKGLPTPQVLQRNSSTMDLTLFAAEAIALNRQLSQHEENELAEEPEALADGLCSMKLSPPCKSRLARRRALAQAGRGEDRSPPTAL

[3] = target: MAP kinase-interacting serine/threonine-protein kinase 2 (Homo sapiens, UniProt Q9HBH9); assay: Inhibition of N-terminal GST-tagged MNK2 kinase domain (72 to 385 residues) (unknown origin) expressed in Escherichia coli BL21(DE3) cells using JH3 peptide substrate preincubated for 10 mins followed by substrate addition measured after 60 mins by mobility shift assay
Chain of MAP kinase-interacting serine/threonine-protein kinase 2 (Q9HBH9 whole entry, the tested form may be a part): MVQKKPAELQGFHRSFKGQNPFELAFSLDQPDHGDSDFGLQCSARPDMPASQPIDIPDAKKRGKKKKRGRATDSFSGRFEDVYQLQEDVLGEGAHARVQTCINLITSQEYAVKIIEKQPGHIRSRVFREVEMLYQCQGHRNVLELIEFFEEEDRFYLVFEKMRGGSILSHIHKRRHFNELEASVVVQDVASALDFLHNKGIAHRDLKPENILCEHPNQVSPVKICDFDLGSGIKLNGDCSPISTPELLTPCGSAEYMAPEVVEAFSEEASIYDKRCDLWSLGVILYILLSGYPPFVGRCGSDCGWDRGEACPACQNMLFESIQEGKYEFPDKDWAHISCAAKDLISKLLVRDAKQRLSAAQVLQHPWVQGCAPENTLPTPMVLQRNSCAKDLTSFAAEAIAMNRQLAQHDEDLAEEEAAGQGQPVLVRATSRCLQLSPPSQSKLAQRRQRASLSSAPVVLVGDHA

[4] = target: Tyrosine-protein kinase ABL1 (Homo sapiens, UniProt P00519, T315I); assay: Inhibition of full length human recombinant N-terminal His-tagged ABL (2 to 1130 residues) T315I mutant expressed in baculovirus expression system using FL-peptide 2 substrate preincubated for 10 mins followed by substrate addition measured after 60 mins by mobility shift assay
Procedure, shortened: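 Buffer is 100 mM HEPES pH 7.5, 10 mM MgCl2, 0.004% Tween 20, 1 mM DTT, 0.003% Brij L23. Enzyme and compound sit 10 min before ATP/substrate is added. The reaction runs 60 min at room temperature, is stopped with 10 mM EDTA, and is read by mobility shift.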

[5] = target: MAP kinase-interacting serine/threonine-protein kinase 1/2 (Homo sapiens, UniProt Q9HBH9+Q9BUB5); assay: Inhibition of MNK1/MNK2 in human HeLa cells assessed as reduction in phosphorylation of eIF4E at Ser209 after 2 hrs by AlphaScreen SureFire assay; assay type: cell-based
Procedure, shortened: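 HeLa cells were grown in DMEM with 10% FBS and penicillin/streptomycin, seeded at 30,000 per well and left 24 h. They were then exposed to serially diluted compound in serum-free DMEM for 2 h at 37 °C and lysed with shaking for 20 min. Phospho-eIF4E Ser209 was read by AlphaScreen SureFire with 2 h acceptor and 2 h donor steps at room temperature. Dose response was run in triplicate.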

[6] = tested on: K562; assay: Antiproliferative activity against human K562 cells over expressing eIF4E after 48 hrs by Cell-Titer-Glo luminescent cell viability assay; assay type: functional; conditions: K562, 48 h
Procedure, shortened: (§1)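 Cells seeded at 5000 per well in growth medium, exposed to serial doses from 0.003 μM to 50 μM for 48 h at 37 °C, 5% CO2. Viability was read by CellTiter-Glo luminescence and GI50 taken from the dose-response curve. Dose response was run in triplicate and the curve repeated twice. K562 eIF4E-overexpressing cells were cultured in RPMI with 10% FBS.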

[7] = Thermodynamic solubility in pH 4 pION buffer at 500 uM incubated for 18 hrs by UV-spectrophotometry; assay type: physicochemical; conditions: read-out: Therm_solubility
[8] = target: Cytochrome P450 3A4 (Homo sapiens, UniProt P08684); assay: Inhibition of CYP3A4 (unknown origin); assay type: ADME
Chain of Cytochrome P450 3A4 (P08684 whole entry): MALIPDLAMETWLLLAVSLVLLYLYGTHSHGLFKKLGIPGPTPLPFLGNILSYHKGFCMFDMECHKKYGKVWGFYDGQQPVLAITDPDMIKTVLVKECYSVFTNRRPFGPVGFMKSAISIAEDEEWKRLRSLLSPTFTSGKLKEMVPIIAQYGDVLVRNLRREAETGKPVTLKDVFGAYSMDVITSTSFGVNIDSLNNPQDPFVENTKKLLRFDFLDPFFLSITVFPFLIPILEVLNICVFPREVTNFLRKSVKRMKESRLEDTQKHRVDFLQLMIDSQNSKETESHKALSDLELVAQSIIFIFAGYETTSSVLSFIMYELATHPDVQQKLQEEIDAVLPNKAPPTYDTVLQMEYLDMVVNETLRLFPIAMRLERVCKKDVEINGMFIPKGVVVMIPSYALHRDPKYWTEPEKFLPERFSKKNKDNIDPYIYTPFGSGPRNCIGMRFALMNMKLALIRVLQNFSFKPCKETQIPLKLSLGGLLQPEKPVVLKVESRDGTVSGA

[9] = target: Cytochrome P450 2D6 (Homo sapiens, UniProt P10635); assay: Inhibition of CYP2D6 (unknown origin); assay type: ADME
Chain of Cytochrome P450 2D6 (P10635 whole entry): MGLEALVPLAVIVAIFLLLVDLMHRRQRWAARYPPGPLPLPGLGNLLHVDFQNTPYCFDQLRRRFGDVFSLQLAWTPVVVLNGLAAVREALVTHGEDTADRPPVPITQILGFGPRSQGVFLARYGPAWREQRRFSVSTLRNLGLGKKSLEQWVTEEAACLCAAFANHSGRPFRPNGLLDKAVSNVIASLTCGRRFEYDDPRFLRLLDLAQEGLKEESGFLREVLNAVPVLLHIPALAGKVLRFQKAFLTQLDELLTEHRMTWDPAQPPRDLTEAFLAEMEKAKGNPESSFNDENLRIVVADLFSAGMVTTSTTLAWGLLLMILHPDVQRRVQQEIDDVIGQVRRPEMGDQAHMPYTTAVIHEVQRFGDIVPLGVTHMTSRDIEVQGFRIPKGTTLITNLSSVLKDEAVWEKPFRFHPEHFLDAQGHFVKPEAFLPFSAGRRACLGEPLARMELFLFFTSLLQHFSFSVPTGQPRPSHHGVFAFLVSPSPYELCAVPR

[10] = Permeability of compound by PAMPA; assay type: ADME; conditions: read-out: permeability
[11] = tested on: K562; assay: Antiproliferative activity against human K562 cells after 48 hrs by Cell-Titer-Glo luminescent cell viability assay; assay type: functional; conditions: K562, 48 h; procedure, shortened: as §1
[12] = Antiproliferative activity against human BV173 cells after 48 hrs by Cell-Titer-Glo luminescent cell viability assay; assay type: functional; conditions: BV-173, 48 h; procedure, shortened: as §1
[13] = Antiproliferative activity against human EM2 cells after 48 hrs by Cell-Titer-Glo luminescent cell viability assay; assay type: functional; conditions: EM-2, 48 h; procedure, shortened: as §1
[14] = Antiproliferative activity against human KCL22 cells after 48 hrs by Cell-Titer-Glo luminescent cell viability assay; assay type: functional; conditions: KCL-22, 48 h
[15] = Antiproliferative activity against human JURL-MK1 cells after 48 hrs by Cell-Titer-Glo luminescent cell viability assay; assay type: functional; conditions: JURL-MK1, 48 h
[16] = tested on: K562; assay: Antitumor activity against human K562 cells over expressing eIF4E xenografted in NOD-SCID mouse assessed as tumor growth inhibition at 200 mg/kg, po qd administered through oral gavage for 14 days relative to control; assay type: functional; conditions: 336 h, read-out: TGI
Procedure, shortened: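 Female SCID mice, 7-10 weeks old, received 1 x 10^7 K562 eIF4E-overexpressing cells subcutaneously. At tumor volumes of 75-245 mm³ (w²×l/2) mice were randomized and gavaged once daily for 14 days at 10 mL/kg.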

[17] = Thermodynamic solubility in pH 7 pION buffer at 500 uM incubated for 18 hrs by UV-spectrophotometry; assay type: physicochemical; conditions: read-out: Therm_solubility

Compound	IC50 [1] [nM]	IC50 [2] [nM]	IC50 [3] [nM]	IC50 [5] [nM]	GI50 [6] [nM]	other results
O=C(CNc1ccc(-c2ccc(NC(=O)C3CC3)nc2)cc1)Nc1ccc(CN2CCNCC2)c(C(F)(F)F)c1	210	510	8	320	80	IC50 [4]: 100 nM; solubility thermodynamic at 18 h, 500 µM [7]: 109 µg/mL (≈ 197 µM); IC50 [8]: 1100 nM; IC50 [9]: > 20000 nM; Papp [10]: 5.53 ×10⁻⁶ cm/s
CCN1CCN(Cc2ccc(NC(=O)COc3ccc(-c4ccccn4)cc3)cc2C(F)(F)F)CC1	> 10000	> 10000	> 10000			
Cc1ccc(NC(=O)c2ccc(CN3CCN(C)CC3)cc2)cc1Nc1nccc(-c2cccnc2)n1 [IMATINIB]						GI50 [11]: 200 nM; GI50 [12]: 100 nM; GI50 [13]: 260 nM; GI50 [14]: 430 nM; GI50 [15]: 60 nM; inhibition in vivo at 200 mg/kg [16]: 57%
CC(=O)Nc1ccc(-c2ccc(NCC(=O)Nc3ccc(CN4CCNCC4)c(C(F)(F)F)c3)cc2)cn1	880	3920	32	200	400	IC50 [4]: 240 nM; solubility thermodynamic at 18 h, 500 µM [7]: 132 µg/mL (≈ 250 µM); IC50 [8]: 2400 nM; IC50 [9]: > 20000 nM; Papp [10]: 1.13 ×10⁻⁶ cm/s
CCN1CCN(Cc2ccc(NC(=O)Cc3ccc(Oc4ccncc4)cc3)cc2C(F)(F)F)CC1	3880	540	10			
CCN1CCN(Cc2ccc(NC(=O)COc3ccc(-c4ccc(C(=O)NC)nc4)cc3)cc2C(F)(F)F)CC1	> 10000	> 10000	6860			
CCN1CCN(Cc2ccc(NC(=O)CNc3ccc(-c4cccnc4)cc3)cc2C(F)(F)F)CC1	> 10000	350	11			
CCN1CCN(Cc2ccc(NC(=O)CNc3ccc(-c4ccc(NC(C)=O)nc4)cc3)cc2C(F)(F)F)CC1	380	5980	44	320	340	IC50 [4]: 90 nM; solubility thermodynamic at 18 h, 500 µM [17]: 0.6 µg/mL (≈ 1.08 µM); IC50 [8]: 3200 nM; IC50 [9]: > 20000 nM; Papp [10]: 26.2 ×10⁻⁶ cm/s
CCN1CCN(Cc2ccc(CC(=O)Nc3ccc(Oc4cc(NC)ncn4)cc3)cc2C(F)(F)F)CC1	> 10000	> 10000	760			
CC(C)C(=O)Nc1ccc(-c2ccc(NCC(=O)Nc3ccc(CN4CCNCC4)c(C(F)(F)F)c3)cc2)cn1	> 10000	7700	130	860	3300	IC50 [4]: > 10000 nM
CCN1CCN(Cc2ccc(NC(=O)Cc3ccc(Oc4cc(NC)ncn4)cc3)cc2C(F)(F)F)CC1	> 10000	3690	22			
CCN1CCN(Cc2ccc(NC(=O)Cc3ccc(Oc4ccnc(NC)c4)cc3)cc2C(F)(F)F)CC1	580	370	8			
CCN1CCN(Cc2ccc(NC(=O)C(C)Oc3ccc(-c4cccnc4)cc3)cc2C(F)(F)F)CC1 (configuration not stated)	> 10000	> 10000	> 10000			
CCN1CCN(Cc2ccc(NC(=O)COc3ccc(-c4ccc(NC(C)=O)nc4)cc3)cc2C(F)(F)F)CC1	390	5680	33	680	100	IC50 [4]: 170 nM

The next lines start with results.

IC50 [1] [nM]	IC50 [2] [nM]	IC50 [3] [nM]	Compound	IC50 [5] [nM]	GI50 [6] [nM]	other results
> 10000	> 10000	> 10000	CCN1CCC(Cc2ccc(NC(=O)COc3ccc(-c4cccnc4)cc3)cc2C(F)(F)F)CC1			
> 10000	4510	82	CCC1CCN(Cc2ccc(NC(=O)COc3ccc(-c4cccnc4)cc3)cc2C(F)(F)F)CC1			
> 10000	> 10000	1910	CCN1CCN(Cc2ccc(NC(=O)COc3ccc(-c4ccncc4)cc3)cc2C(F)(F)F)CC1			
> 10000	350	12	O=C(COc1ccc(-c2cccnc2)cc1)Nc1ccc(CN2CCNCC2)c(C(F)(F)F)c1			
> 10000	570	14	CCN1CCN(Cc2ccc(NC(=O)COc3ccc(-c4cccnc4)cc3)cc2C(F)(F)F)CC1	98	> 10000	
> 10000	> 10000	130	CCN1CCN(Cc2ccc(NC(=O)COc3ccc(-c4cccnc4)cc3)cc2C2CC2)CC1			
